One series relates to Ebolavirus. In words: Antiviral activity against Ebolavirus infected in african green monkey COS1 cells assessed as inhibition of viral replication after 32 hrs by luciferase reporter gene assay. The series is classed as functional, COS-1. Put shortly:
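Ebola minigenome assay, not live virus: COS-1 cells in suspension were batch-transfected with minireplicon and NP/VP35/L support plasmids, then plated in 96-well format. Compounds in DMSO were added at 10 μM final; DMSO-only wells served as controls. Luciferase was read after 32 h. Percent inhibition = 1 − (compound-well signal / mean DMSO-well signal) × 100.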
(A reporter such as luciferase makes a cellular process visible.)

Series [1] can be described thus: Cytotoxicity against african green monkey COS1 cells assessed as reduction in cell viability after 32 hrs by luminescent assay. The class given is cell-based, COS-1. Conditions: chlorocebus aethiops, read-out: INH. Put shortly: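 Parallel plates of batch-transfected COS-1 cells received the same compounds in DMSO (10 μM final). Cell viability was measured with the CellTiter-Glo luminescent assay to flag cytotoxicity.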

In the case of `CC[C@H]1CN2CCc3cc(OC)c(OC)cc3[C@@H]2C[C@@H]1C[C@H]1NCCc2cc(O)c(OC)cc21.Cl.Cl` [CEPHAELINE DIHYDROCHLORIDE], the “inhibition (INH)” value with Ebolavirus was found to be 99%. The cytotoxicity at 32 h in series [1] was determined as 14%.

With `COc1cccc2c1C(=O)c1c(O)c3c(c(O)c1C2=O)C[C@@](O)(C(=O)CO)C[C@@H]3O[C@H]1C[C@H](N)[C@H](O)[C@H](C)O1.Cl` [DOXORUBICIN HYDROCHLORIDE], the “inhibition (INH)” value in the series with Ebolavirus is given as 97%. Further, the cytotoxicity at 32 h in series [1] is 25%.

`Cc1c2ccncc2c(C)c2c1[nH]c1ccccc12` [ELLIPTECINE]: the “inhibition (INH)” value in the series with Ebolavirus is recorded as 99%. The cytotoxicity at 32 h in series [1] came out at 8%.

With `CC[C@H]1CN2CCc3cc(OC)c(OC)cc3[C@@H]2C[C@@H]1C[C@H]1NCCc2cc(OC)c(OC)cc21.Cl.Cl` [EMETINE HYDROCHLORIDE], the “inhibition (INH)” value in the series on Ebolavirus came to 99%. In addition, the cytotoxicity at 32 h in series [1] turned out to be 3%.

On to `O=C1C=C2C(=CCOC2O)O1` (configuration not stated) [PATULIN], for which the “inhibition (INH)” value in the series on Ebolavirus came to 89%. In addition, the cytotoxicity at 32 h in series [1] is 20%.

As to `CC[C@@H](C(=O)[C@@H](C)[C@@H](O)[C@H](C)[C@@H]1O[C@@H]([C@@H](CC)C(=O)O)CC[C@@H]1C)[C@H]1O[C@]2(C=C[C@@H](O)[C@]3(CC[C@@](C)([C@H]4CC[C@](O)(CC)[C@H](C)O4)O3)O2)[C@H](C)C[C@@H]1C` [SALINOMYCIN], the “inhibition (INH)” value in the series on Ebolavirus is 86%. Besides, in series [1], the cytotoxicity at 32 h turned out to be 17%.

Values taken from ChEMBL document CHEMBL1629687, “Minigenome-based reporter system suitable for high-throughput screening of compounds able to inhibit Ebolavirus replication and/or transcription” (Antimicrob Agents Chemother, 2010).
